One experiment concerns M9-ENL1 cells. As to the kind of experiment: Cell viability of M9-ENL1 cells, Annexin V / 7-AAD flow cytometry. It counts as cell-based, human. The settings on record: 20 μM, 24 h. A general note: In flow cytometry, cells or beads pass a laser one at a time.
The subject of experiment [1] is AML01 primary AML specimen. The experiment is described as follows: Cell viability of primary AML specimen AML01. It counts as cell-based. The settings on record: Homo sapiens, AML01, read-out: AML01 LC50. Summed up:
(§1)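 Primary AML samples came from consenting donors. Live mononuclear cells were isolated on a Ficoll-Paque density gradient and cryopreserved, with 40–70% viability after thawing. Cells were kept at 37 °C, humidified, 5% CO2.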

The subject of experiment [2] is AML02 primary AML specimen. The experiment is described as follows: Cell viability of primary AML specimen AML02. It counts as cell-based. The settings on record: Homo sapiens, read-out: AML02 LC50. The method, boiled down: as §1
In experiment [3] the test system is AML03 primary AML specimen. The experiment is described as follows: Cell viability of primary AML specimen AML03. It counts as cell-based. The conditions noted are these: Homo sapiens, read-out: AML03 LC50. The method, boiled down: as §1
For experiment [4], the system named is primary AML specimens derived from patients with relapsed AML. As to the kind of experiment: Activity against the four primary AML specimens. It counts as cell-based. The settings on record: Homo sapiens, read-out: LC50 across the four primary AML specimens.
In another experiment the target is T1, P450BM3 variant V-F10 (Priestia megaterium, UniProt P14779, A181T/A185V/A198V/A291V/E253G/F206C/F82V/F88A/H237Q/L354V/P143S/R256S/S227R/T176I/V79F).
T1 sequence (P14779 1-1049 V79F/F82V/F88A/P143S/T176I/A181T/A185V/A198V/F206C/S227R/H237Q/E253G/R256S/A291V/L354V): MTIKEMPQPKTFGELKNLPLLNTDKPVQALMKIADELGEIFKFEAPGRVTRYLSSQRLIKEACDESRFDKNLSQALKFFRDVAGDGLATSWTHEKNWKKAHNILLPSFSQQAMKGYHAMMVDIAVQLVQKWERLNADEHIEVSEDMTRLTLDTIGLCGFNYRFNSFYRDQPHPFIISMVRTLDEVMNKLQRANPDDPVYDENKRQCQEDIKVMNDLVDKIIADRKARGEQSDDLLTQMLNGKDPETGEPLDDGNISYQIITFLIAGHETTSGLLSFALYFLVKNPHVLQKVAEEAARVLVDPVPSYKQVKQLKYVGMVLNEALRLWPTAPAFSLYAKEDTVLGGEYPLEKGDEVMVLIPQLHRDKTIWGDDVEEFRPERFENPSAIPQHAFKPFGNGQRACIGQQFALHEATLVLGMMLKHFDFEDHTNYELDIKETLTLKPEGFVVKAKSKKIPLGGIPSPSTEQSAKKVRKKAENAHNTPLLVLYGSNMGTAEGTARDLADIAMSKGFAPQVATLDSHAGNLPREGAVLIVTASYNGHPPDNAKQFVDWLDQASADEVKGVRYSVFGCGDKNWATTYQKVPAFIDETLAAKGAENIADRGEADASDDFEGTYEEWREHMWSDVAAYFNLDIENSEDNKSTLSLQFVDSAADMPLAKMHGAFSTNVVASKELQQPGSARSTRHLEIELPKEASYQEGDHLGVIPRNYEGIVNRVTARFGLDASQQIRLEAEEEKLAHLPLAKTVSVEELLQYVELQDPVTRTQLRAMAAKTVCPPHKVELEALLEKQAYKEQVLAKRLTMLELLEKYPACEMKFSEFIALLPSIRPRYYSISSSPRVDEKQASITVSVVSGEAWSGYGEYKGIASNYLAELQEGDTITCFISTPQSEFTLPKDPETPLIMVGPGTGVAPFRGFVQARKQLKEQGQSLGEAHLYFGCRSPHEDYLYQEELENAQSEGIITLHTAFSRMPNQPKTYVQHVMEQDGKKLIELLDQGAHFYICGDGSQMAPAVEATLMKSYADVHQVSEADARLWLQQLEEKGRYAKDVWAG
The experiment is described as follows: Heme spin shift binding of MCL to P450 variant V-F10. Set-up: species or system Bacillus megaterium. The method, boiled down: (§2)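 Purified P450 (3 μM) in 50 mM potassium phosphate, pH 8.0, titrated with test compound (5–2000 μM) from a 50 mM ethanol stock. A difference spectrum (350–500 nm) was taken at each step. Absorbance change at 390/420 nm (high/low spin) was plotted against concentration, with KD from a nonlinear 1:1 binding fit. At least triplicate, room temperature.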

In a further experiment the target is T2, P450BM3 variant V-H10 (Priestia megaterium, UniProt P14779, A181T/A185V/A198V/A291V/E253G/F206C/F88A/H237Q/L354V/P143S/R256S/S227R/T176I/V79N).
T2 sequence (P14779 1-1049 V79N/F88A/P143S/T176I/A181T/A185V/A198V/F206C/S227R/H237Q/E253G/R256S/A291V/L354V): T1 sequence (P14779 1-1049 V79F/F82V/F88A/P143S/T176I/A181T/A185V/A198V/F206C/S227R/H237Q/E253G/R256S/A291V/L354V) with F79N, V82F
The experiment is described as follows: Heme spin shift binding of MCL to P450 variant V-H10. On the set-up: species or system Bacillus megaterium. The method, boiled down: as §2

In the next experiment the test system is AML cells and LSCs. The settings on record: MCL vs PTL; cited from earlier work.

Residue numbers refer to the chain shown, from its start.

The term Kd denotes the concentration at which binding is half-saturated.

In the case of `C=C1C(=O)O[C@H]2[C@H]1CCC(C)=C1CC[C@@](C)(O)[C@@H]12` [MCL, micheliolide], in the experiment on M9-ENL1 cells, the “reduction in cell viability” value is 50%. Also, the CC50 in experiment [1] is 18.8 µM; in experiment [2] it was 20.3 µM; in experiment [3], 15.7 µM; in experiment [4], 19 to 22 µM. Further, the Kd is 88 ± 18 µM at P450BM3 variant V-F10 and 590 ± 90 µM at P450BM3 variant V-H10. Further, the “LC50 in vitro relative to PTL (fold higher)” value in the experiment on AML cells and LSCs is given as approximately 3 fold.

The values above are taken from paper PMC8161485 (ACS Central Science, 2021).
